Legend:
Staphylococcus aureus = test: Antimicrobial activity against Staphylococcus aureus 6538/P after 18 hrs by microdilution method; type: functional
How it was run: (§1)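 Broth microdilution per NCCLS M7-A4. Stocks kept on nutrient agar at 4 °C. Overnight cultures in double-strength Mueller-Hinton broth, adjusted to 10⁸ cfu/mL against McFarland 0.5. Compounds serially diluted in sterile distilled water (400 down to 0.78). Incubated at 37 °C for 18 h. MIC taken as the first well without turbidity. Wells without organism and water/medium growth controls included.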

Pichia kudriavzevii = test: Antifungal activity against Candida krusei ATCC 6258 after 18 hrs by microdilution method; type: functional
How it was run: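 NCCLS M27-A broth microdilution for yeast. Two-fold series from 400 to 0.78 made in sterile distilled water. Inoculum in double-strength yeast glucose broth, adjusted to 10⁸ cfu/mL (McFarland 0.5). Incubated 37 °C, 18 h. MIC taken as the first well without turbidity. Medium-only and water-plus-medium controls.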

Klebsiella pneumoniae = test: Antimicrobial activity against Klebsiella pneumoniae CCM 2318 after 18 hrs by microdilution method; type: functional
How it was run: (§2)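 NCCLS M7-A4 broth microdilution. Two-fold series from 400 to 0.78 made in sterile distilled water. Overnight bacteria in double-strength Mueller-Hinton broth, adjusted to 10⁸ cfu/mL (McFarland 0.5). Incubated 37 °C, 18 h. MIC taken as the first well without turbidity. Medium-only and water-plus-medium controls.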

Salmonella typhimurium = test: Antimicrobial activity against Salmonella Typhimurium CCM 5445 after 18 hrs by microdilution method; type: functional, Salmonella enterica subsp. enterica serovar Typhimurium; how it was run: as §2
[1] = Acute toxicity in po dosed Swiss albino mouse after 24 hrs; type: organism-based; conditions: in vivo
How it was run: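 Mice dosed orally, 5 male and 5 female per group; limit test at 2000 mg/kg, plus classical LD50 test; toxic responses and deaths recorded over 24 h; LD50 derived from lethality.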

Candida albicans = test: Antifungal activity against Candida albicans ATCC 10231 after 18 hrs by microdilution method; type: functional
How it was run: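 Yeast broth microdilution per NCCLS M27-A. Stock kept on potato dextrose agar at 4 °C. Suspension in double-strength yeast glucose broth, adjusted to 10⁸ cfu/mL by McFarland 0.5. Water-based twofold series (400 down to 0.78) used. Incubated at 37 °C for 18 h. MIC is the lowest concentration with no visible turbidity.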

Micrococcus luteus = test: Antimicrobial activity against Micrococcus luteus ATCC 9341 after 18 hrs by microdilution method; type: functional; how it was run: as §2
[2] = test system: Staphylococcus epidermidis; test: Antimicrobial activity against Staphylococcus epidermidis ATCC 12228 after 18 hrs by microdilution method; type: functional; how it was run: as §1
Proteus vulgaris = test: Antimicrobial activity against Proteus vulgaris ATCC 6897 after 18 hrs by microdilution method; type: functional; how it was run: as §2
Bacillus cereus = test: Antimicrobial activity against Bacillus cereus CCM 99 after 18 hrs by microdilution method; type: functional; how it was run: as §2
Escherichia coli = test: Antimicrobial activity against Escherichia coli ATCC 8739 after 18 hrs by microdilution method; type: functional; how it was run: as §1
[3] = Salmonella enterica, CCM 5445, 18 h

Row | Molecule | MIC (Staphylococcus aureus) [µg/mL] | MIC (Pichia kudriavzevii; ATCC 6258, 18 h) [µg/mL] | MIC (Klebsiella pneumoniae; CCM 2318, 18 h) [µg/mL] | MIC (Salmonella typhimurium; [3]) [µg/mL] | LD50 at 24 h [1] [mg/kg] | MIC (Candida albicans; ATCC 10231, 18 h) [µg/mL] | MIC (Micrococcus luteus; ATCC 9341, 18 h) [µg/mL] | MIC ([2]; ATCC 12228, 18 h) [µg/mL] | MIC (Proteus vulgaris; ATCC 6897, 18 h) [µg/mL] | MIC (Bacillus cereus; CCM 99, 18 h) [µg/mL] | MIC (Escherichia coli; ATCC 8739, 18 h) [µg/mL] | MIC (Pichia kudriavzevii) [µg/mL] | MIC (Candida albicans) [µg/mL] | MIC (Klebsiella pneumoniae) [µg/mL] | MIC (Salmonella typhimurium; Salmonella enterica subsp. enterica serovar Typhimurium) [µg/mL] | MIC (Micrococcus luteus) [µg/mL] | MIC [2] [µg/mL] | MIC (Proteus vulgaris) [µg/mL] | MIC (Bacillus cereus) [µg/mL] | MIC (Escherichia coli) [µg/mL]
1 | C1=[N+](Cc2ccccc2)CC2CCCCN12.[Br-] (centres undefined) | 100 | > 400 | > 400 | > 400 | 907 | > 400 | 3.12 | 50 | > 400 | > 400 | > 400 | – | – | – | – | – | – | – | – | –
2 | Cc1ccc(C[N+]2=CN3CCCCC3C2)cc1.[Br-] (centres undefined) | 3.12 | 0.78 | 0.78 | 50 | > 2000 | 3.12 | 6.25 | 1.56 | 6.25 | < 0.78 | 0.78 | – | – | – | – | – | – | – | – | –
3 | N#Cc1ccc(C[N+]2=CN3CCCCC3C2)cc1.[Br-] (centres undefined) | 1.56 | 0.78 | 12.5 | 0.78 | > 2000 | 0.78 | 0.78 | 1.56 | 6.25 | 3.12 | 0.78 | – | – | – | – | – | – | – | – | –
4 | Clc1ccc(C[N+]2=CN3CCCCC3C2)c(Cl)c1.[Br-] (centres undefined) | 0.78 | 0.78 | 12.5 | 0.78 | 1890 | 0.78 | 0.78 | 0.78 | 1.56 | 3.12 | 3.12 | – | – | – | – | – | – | – | – | –
5 | Cc1cc(C)c(C[n+]2cn(C)c3ccccc32)c(C)c1.[Cl-] | 1600 | – | – | – | – | 1600 | – | 1600 | – | – | 1600 | – | – | – | – | – | – | – | – | –
6 | CC(C)(C)c1ccc(C[N+]2=CN3CCCCC3C2)cc1.[Br-] (centres undefined) | 100 | 50 | 200 | 100 | 838 | 25 | 12.5 | 100 | 50 | 200 | 200 | – | – | – | – | – | – | – | – | –
7 | Cc1cc(C)c(C)c(C[N+]2=CN3CCCCC3C2)c1C.[Br-] (centres undefined) | 50 | 6.25 | 200 | 50 | 1950 | 50 | 12.5 | 6.25 | 6.25 | 100 | 50 | – | – | – | – | – | – | – | – | –
8 | Fc1c(F)c(F)c(C[N+]2=CN3CCCCC3C2)c(F)c1F.[Br-] (centres undefined) | 3.12 | 3.12 | 12.5 | 25 | 978 | 12.5 | 0.78 | 0.78 | 12.5 | 6.25 | 25 | – | – | – | – | – | – | – | – | –
9 | Cc1cc(C)c(CN2C=[N+](Cc3c(C)cc(C)cc3C)C3CCCCC32)c(C)c1.[Cl-] (centres undefined) | 100 | – | – | – | – | 1600 | – | 1600 | – | – | 1600 | – | – | – | – | – | – | – | – | –
10 | FC(F)(F)c1ccc(C[N+]2=CN3CCCCC3C2)cc1.[Br-] (centres undefined) | 1.56 | 0.78 | 12.5 | 0.78 | 824 | 0.78 | 0.78 | 0.78 | 6.25 | 3.12 | 0.78 | – | – | – | – | – | – | – | – | –
11 | NYSTATIN | – | – | – | – | – | – | – | – | – | – | – | 3.12 | 6.25 | – | – | – | – | – | – | –
12 | Cc1c(C)c(C)c(C[N+]2=CN3CCCCC3C2)c(C)c1C.[Br-] (centres undefined) | 25 | 3.12 | 50 | 12.5 | 1110 | 50 | 12.5 | 3.12 | 6.25 | 12.5 | 12.5 | – | – | – | – | – | – | – | – | –
13 | Cc1cc(C)c(C[N+]2=CN3CCCCC3C2)c(C)c1.[Br-] (centres undefined) | 50 | 12.5 | 200 | 100 | 758 | 50 | 6.25 | 25 | 50 | 200 | 200 | – | – | – | – | – | – | – | – | –
14 | GENTAMICIN | 3.12 | – | – | – | – | – | – | – | – | – | – | – | – | 25 | 6.25 | 1.56 | 1.56 | 0.78 | 6.25 | 3.12
15 | Clc1ccc(C[N+]2=CN3CCCCC3C2)cc1.[Br-] (centres undefined) | 1.56 | 0.78 | 12.5 | 0.78 | > 2000 | 0.78 | 0.78 | 0.78 | 6.25 | 3.12 | 3.12 | – | – | – | – | – | – | – | – | –

From ChEMBL document CHEMBL1795313, “Synthesis and antimicrobial activities of hexahydroimidazo[1,5-a]pyridinium bromides with varying benzyl substituents” (Eur J Med Chem, 2011)
